Results published in paper PMC5850608 (Molecular Biology and Evolution, 2017).
“Also recorded” adds a separate entry of the source.

Key:
[1] = target: T1, EsemOR3 (Eriocrania semipurpurella, UniProt A0A2H4NT95); assay: Fluorescent calcium assay, HEK293 cells expressing EsemOrco and EsemOR3; type: cell-based; details: for Response of EsemOR3-expressing cells in screening: compounds screened at 30 µM
T1 sequence (A0A2H4NT95 1-441): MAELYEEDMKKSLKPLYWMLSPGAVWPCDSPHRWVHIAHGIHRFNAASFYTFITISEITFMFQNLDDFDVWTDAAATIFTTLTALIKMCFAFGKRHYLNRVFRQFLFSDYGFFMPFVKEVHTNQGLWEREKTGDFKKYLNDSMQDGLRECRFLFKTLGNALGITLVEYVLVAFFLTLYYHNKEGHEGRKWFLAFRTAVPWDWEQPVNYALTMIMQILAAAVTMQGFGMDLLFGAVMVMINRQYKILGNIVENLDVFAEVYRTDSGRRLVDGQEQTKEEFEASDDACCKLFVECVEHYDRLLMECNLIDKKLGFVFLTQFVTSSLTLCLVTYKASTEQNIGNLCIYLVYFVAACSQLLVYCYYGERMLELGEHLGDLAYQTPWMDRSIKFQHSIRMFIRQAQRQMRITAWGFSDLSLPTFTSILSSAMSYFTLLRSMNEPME
T1 sequence (A0A2H4NT96 1-482 partner): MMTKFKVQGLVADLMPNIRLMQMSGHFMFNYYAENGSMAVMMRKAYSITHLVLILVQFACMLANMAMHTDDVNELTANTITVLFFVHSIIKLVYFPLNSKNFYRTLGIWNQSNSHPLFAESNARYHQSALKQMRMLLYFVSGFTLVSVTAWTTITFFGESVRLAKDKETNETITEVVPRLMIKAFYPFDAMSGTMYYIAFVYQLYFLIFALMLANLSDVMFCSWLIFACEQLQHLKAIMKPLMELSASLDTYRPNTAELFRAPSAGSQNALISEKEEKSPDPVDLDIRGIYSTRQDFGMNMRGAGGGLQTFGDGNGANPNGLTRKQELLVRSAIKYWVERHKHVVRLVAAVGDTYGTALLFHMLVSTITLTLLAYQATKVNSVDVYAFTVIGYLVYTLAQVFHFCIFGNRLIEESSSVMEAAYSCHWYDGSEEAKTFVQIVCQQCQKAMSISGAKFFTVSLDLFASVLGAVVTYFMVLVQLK
Summary of the method: (§1)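 Inducible TREx HEK293 cells stably carry Myc-tagged Orco plus V5-tagged receptor; non-induced wells serve as control. Cells loaded 30 min RT with 1 µM Fluo4-AM, 0.2% pluronic, in DPBS (Ca2+, Mg2+, 1 mM probenecid, pH 7.1); fluorescence read 1 min after ligand. Screen at 30 µM; dose–response from 150 µM, 1/2 dilutions; Orco agonist 50 µM; 0.5% DMSO vehicle. Triplicate wells, three experiments; EC50 (95% CI) by nonlinear fit.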

[2] = target: T2, EsemOR5 (Eriocrania semipurpurella, UniProt A0A2H4NTA6); assay: Fluorescent calcium assay, HEK293 cells expressing EsemOrco and EsemOR5; type: cell-based; details: for Response of EsemOR5-expressing cells in screening: compounds screened at 30 µM
T2 sequence (A0A2H4NTA6 1-419): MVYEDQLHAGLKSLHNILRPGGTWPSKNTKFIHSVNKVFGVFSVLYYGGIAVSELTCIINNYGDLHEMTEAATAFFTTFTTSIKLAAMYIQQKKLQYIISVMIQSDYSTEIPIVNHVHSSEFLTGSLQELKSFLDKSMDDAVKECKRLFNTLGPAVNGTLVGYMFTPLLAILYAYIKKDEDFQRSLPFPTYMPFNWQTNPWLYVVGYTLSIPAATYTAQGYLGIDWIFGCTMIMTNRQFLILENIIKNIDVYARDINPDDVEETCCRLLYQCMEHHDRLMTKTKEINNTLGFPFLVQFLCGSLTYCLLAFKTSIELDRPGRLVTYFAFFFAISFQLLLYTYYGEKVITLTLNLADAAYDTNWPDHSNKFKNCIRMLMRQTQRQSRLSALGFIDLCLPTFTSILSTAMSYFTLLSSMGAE
T2 sequence (A0A2H4NT96 1-482 partner): T1 sequence (A0A2H4NT96 1-482 partner)
Summary of the method: as §1

[3] = system: E. semipurpurella males; details: cited from earlier work; for Attraction of E. semipurpurella: sex pheromone components, males but not females, ref Larsson etal. 2002; for Effect on male sex pheromone attraction: ref Kozlov etal. 1996
[4] = system: E. sangii; details: ref Kozlov etal. 1996; cited from earlier work
[5] = target: T3, EsemOR1 (Eriocrania semipurpurella, UniProt A0A2H4NTA3); assay: Fluorescent calcium assay, HEK293 cells expressing EsemOrco and EsemOR1; type: cell-based
T3 sequence (A0A2H4NTA3 1-412): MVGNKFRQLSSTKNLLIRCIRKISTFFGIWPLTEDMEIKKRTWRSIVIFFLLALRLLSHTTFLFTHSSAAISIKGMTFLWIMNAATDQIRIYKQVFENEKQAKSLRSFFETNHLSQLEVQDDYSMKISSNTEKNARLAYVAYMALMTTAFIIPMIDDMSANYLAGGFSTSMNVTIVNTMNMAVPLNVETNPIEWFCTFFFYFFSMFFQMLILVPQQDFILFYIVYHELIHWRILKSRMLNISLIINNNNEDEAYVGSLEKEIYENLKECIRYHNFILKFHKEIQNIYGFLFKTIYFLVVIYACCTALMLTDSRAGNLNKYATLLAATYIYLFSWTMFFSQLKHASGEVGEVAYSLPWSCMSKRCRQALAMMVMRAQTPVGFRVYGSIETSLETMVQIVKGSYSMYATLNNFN
T3 sequence (A0A2H4NT96 1-482 partner): T1 sequence (A0A2H4NT96 1-482 partner)
Summary of the method: as §1

[6] = system: EsemOR4; assay: Fluorescent calcium assay, HEK293 cells expressing EsemOrco and EsemOR4; type: cell-based, Eriocrania semipurpurella; details: EsemOrco + EsemOR4 cell line, 50 μM, induced cells
Summary of the method: as §1

[7] = system: EsemOR6; assay: Fluorescent calcium assay, HEK293 cells expressing EsemOrco and EsemOR6; type: cell-based, Eriocrania semipurpurella; details: EsemOrco + EsemOR6 cell line, 50 μM, induced cells
Summary of the method: as §1

| SMILES | Response of EsemOR3-expressing cells in screening ([1]; induced cells) | Response of EsemOR5-expressing cells in screening ([2]; induced cells) | further results |
| --- | --- | --- | --- |
| CCCCCCCCC(C)O (stereo not shown) [2-Decanol] | responded to a lesser extent | – | – |
| CCCCCCC(C)O (stereo not shown) [2-Octanol] | responded to a lesser extent | responded | – |
| CCCCCCC(C)=O [2-Octanone] | responded to a lesser extent | responded | – |
| CCCCCC(O)CC (stereo not shown) [3-Octanol] | responded to a lesser extent | – | – |
| CC/C=C\CCC[C@@H](C)O [(2R, 6Z)-6-nonen-2-ol, (2R,6Z)-6-Nonen-2-ol] | less so | Weaker responses | Attraction of E. semipurpurella [3]: attractive to males |
| CC/C=C\CCC[C@H](C)O [(2S,6Z)-6-Nonen-2-ol] | responded most strongly | – | EC50 [1]: 0.56 µM; Response of EsemOR5-expressing cells in screening ([2]; induced cells, listed as (2 S, 6Z)-6-nonen-2-ol): activated the OR; Attraction of E. semipurpurella [3]: attractive to males |
| CCC/C=C/COC(C)=O [(E)-2-Hexenyl acetate] | – | responded | – |
| CC(C)=CCC[C@@H](C)O [(R)-6-methyl-5-hepten-2-ol, (R)-6-Methyl-5-hepten-2-ol] | responded to a lesser extent | – | – |
| CCCCC[C@H](C)O [(S)-Heptan-2-ol] | less so; also recorded: responded to some extent | – | – |
| CCCCCCC[C@H](C)O [(S)-Nonan-2-ol] | less so | Weaker responses | – |
| CC/C=C\CCOC(C)=O [(Z)-3-Hexenyl acetate] | responded to a lesser extent | responded | – |
| CC/C=C\CCCC(C)=O [(Z)-6-Nonen-2-one] | less so; also recorded: responded to some extent | responded most strongly | EC50 [2]: 0.43 µM; Effect on male sex pheromone attraction ([3]; E. semipurpurella): antagonize male sex pheromone attraction; Behavioural effect in E. sangii [4]: antagonist |
| CCCCCCOC(C)=O [Hexyl acetate] | – | responded | – |
| CCCCCCCC(C)=O [Nonan-2-one] | less so; also recorded: more weakly | Weaker responses | Effect on pheromone attraction ([3]; E. semipurpurella, low concentration, ref Larsson etal. (2002)): increases pheromone attraction; Effect on male sex pheromone attraction ([3]; E. semipurpurella): antagonize male sex pheromone attraction |
| CCc1ccc(NC(=O)CSc2nnc(-c3cccnc3)n2CC)cc1 [VUAA1] | – | – | Response to Orco agonist (positive control) ([1]; EsemOrco + EsemOR3 cell line, 50 μM, induced cells): elicited responses in induced cells; Response to Orco agonist (positive control) ([2]; EsemOrco + EsemOR5 cell line, 50 μM, induced cells): elicited responses in induced cells; Response to Orco agonist (positive control) ([5]; EsemOrco + EsemOR1 cell line, 50 μM, induced cells): elicited responses in induced cells; Response to Orco agonist (positive control) [6]: elicited responses in induced cells; Response to Orco agonist (positive control) [7]: elicited responses in induced cells |
| C=C1CC/C=C(\C)CC[C@@H]2[C@@H]1CC2(C)C [β-caryophyllene, β-Caryophyllene] | – | – | EC50 [5]: 2.43 µM; Response of EsemOR1-expressing cells in screening ([5]; induced cells, compounds screened at 30 µM): responded |
